This is a sample that favours compounds with a hit; in the whole collection about 2.3% have one here.
TRPC6 inh: mouse TRPC6 channel inhibitors, primary screen, cell-based, HEK293, membrane potential dye | Short transient receptor potential channel 6 (Mus musculus), Q61143 | ACh-evoked depolarization; stronger effect = lower value | B-score at 10 µM | actives 1.1% (n = 310,000) | AID 2553, 2010;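 active means B-score under library mean minus 3 SD, initial fluorescence not abnormally high, positive integrated signal ratio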;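 further: B-score derived from integrated fluorescence ratio over the kinetic read; more negative B-score means stronger inhibition of depolarization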
TRPC4 potent: positive allosteric modulators of TRPC4, primary screen, cell-based, mouse TRPC4beta, HEK293 mu-opioid, Fluo-4 calcium; DAMGO EC20, Fluo-4 Ca2+ flux; stronger effect = higher value; B-score at 10 µM; actives 0.42% (n = 310,000); AID 2227, 2009;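 active means B-score of calcium response area above 5 SD of library B-scores, with initial fluorescence ratio within 5 SD of library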;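 further: B-score of integrated fluorescence ratio over time as area under calcium response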
Target sequence (Q9QUQ5 whole entry, looked up): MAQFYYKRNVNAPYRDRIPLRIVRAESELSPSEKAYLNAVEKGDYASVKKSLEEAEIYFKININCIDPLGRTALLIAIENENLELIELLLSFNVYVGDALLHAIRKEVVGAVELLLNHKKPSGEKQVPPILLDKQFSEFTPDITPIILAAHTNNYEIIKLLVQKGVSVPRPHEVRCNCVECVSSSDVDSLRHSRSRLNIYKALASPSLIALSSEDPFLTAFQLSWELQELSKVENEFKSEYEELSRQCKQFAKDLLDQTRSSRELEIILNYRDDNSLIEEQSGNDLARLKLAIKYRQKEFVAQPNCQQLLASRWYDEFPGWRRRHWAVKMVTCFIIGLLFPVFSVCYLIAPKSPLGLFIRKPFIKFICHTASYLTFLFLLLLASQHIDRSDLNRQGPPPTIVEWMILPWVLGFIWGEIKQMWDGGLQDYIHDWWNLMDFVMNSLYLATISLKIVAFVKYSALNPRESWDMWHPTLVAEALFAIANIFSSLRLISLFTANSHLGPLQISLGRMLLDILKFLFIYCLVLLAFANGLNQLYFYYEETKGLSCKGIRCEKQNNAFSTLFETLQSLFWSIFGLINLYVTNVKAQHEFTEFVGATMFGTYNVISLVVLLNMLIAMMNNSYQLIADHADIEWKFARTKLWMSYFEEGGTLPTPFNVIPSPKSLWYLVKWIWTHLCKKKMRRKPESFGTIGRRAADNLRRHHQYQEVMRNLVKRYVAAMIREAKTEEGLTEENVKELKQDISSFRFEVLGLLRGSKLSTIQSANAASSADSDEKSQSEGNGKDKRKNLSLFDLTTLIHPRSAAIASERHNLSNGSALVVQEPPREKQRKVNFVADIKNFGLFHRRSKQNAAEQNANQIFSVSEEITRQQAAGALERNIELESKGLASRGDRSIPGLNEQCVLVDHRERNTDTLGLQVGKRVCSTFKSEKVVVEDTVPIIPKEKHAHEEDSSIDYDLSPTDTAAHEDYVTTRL
TRPC4 act: activators of mouse TRPC4 channel, primary screen, Fluo4 calcium, HEK293 TRPC4beta/mu-opioid cells | B-score at 10 µM | Short transient receptor potential channel 4 (Mus musculus), Q9QUQ5 | actives 0.49% (n = 310,000) | AID 2237, 2010 | Fluo4 calcium fluorescence; stronger effect = higher value;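 active means B-score above 5 SD of library B-scores, and initial fluorescence ratio not above library mean plus 5 SD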;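 further: positive B-score marks a calcium rise read as TRPC4 activation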
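Technique: kinetic Fluo4 calcium fluorescence; Test system: TRPC4beta and mu-opioid receptor HEK293 stable cells; Measure: B-scored integrated calcium fluorescence ratio; Benchmarks: low control buffer alone, high control maximal DAMGO; Schedule: 45 min room-temperature Fluo4 loading, 110 s read.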
TRPC4 block: inhibitors of mouse TRPC4 channel, primary screen, Fluo4 calcium, HEK293 TRPC4beta/mu-opioid cells | DAMGO-evoked Fluo4 calcium flux; stronger effect = lower value | actives 0.39% (n = 300,000) | Short transient receptor potential channel 4 (Mus musculus), Q9QUQ5 | B-score at 10 µM;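 active means B-score over 3 SD under the library average, no early fluorescence shift, positive overall ratio signal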
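test system = HEK293 cells with stable TRPC4beta plus mu-opioid receptor expression | detection = Fluo4 Ca2+ flux fluorescence | read-out = integrated fluorescence ratio relative to baseline, converted to per-well B score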
TRPC6 act: mouse TRPC6 channel activators, primary screen, cell-based, HEK293, membrane potential dye; Short transient receptor potential channel 6 (Mus musculus), Q61143; HEK293-TRPC6 membrane potential dye fluorescence; stronger effect = higher value; B-score at 10 µM; actives 0.13% (n = 310,000); AID 2550, 2010;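 active means B-score of the integrated fluorescence ratio above library mean plus 3 SD, and starting fluorescence ratio within library mean plus 5 SD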;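 further: higher score means more depolarization so channel activation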
HEK293 MPD ctr: parental HEK293 membrane potential modulation, confirmation, counter-screen for TRPC6 modulator project, cell-based; membrane potential dye fluorescence; membrane potential signal change, % at 10 µM; actives 51% (n = 2,400); shares compounds with TRPC6 inh;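 active means membrane potential signal moves up or down beyond 5 SD from buffer-only wells, on both duplicate plates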
HEK293 MPD ctr 2: parental HEK293 nonspecific activity of TRPC6 modulators, second screen. shares compounds with TRPC6 inh. membrane potential dye fluorescence; after compound, maximal acetylcholine stimulation. inhibition, % at 10 µM. actives 14% (n = 2,400);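 active means membrane potential signal drops by more than 5 SD from the mean control signal, in both duplicate plates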;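 further: plate controls were acetylcholine ECmax control wells for no effect and buffer only wells for full effect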
TRPC4/MOR mod: TRPC4 modulation by TRPC6 hit compounds, confirmation, selectivity assay for TRPC6 modulator project, cell-based, HEK293 TRPC4/mu-opioid, membrane potential dye, mouse | actives 69% (n = 2,400) | shares compounds with TRPC6 inh | membrane potential fluorescence | percent change from control (negative = decrease, positive = increase), % at 10 µM;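 active means membrane potential signal moved up or down beyond 5 SD of buffer control wells, in both duplicate plates, actives on both sides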;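 further: plate controls were assay buffer wells for no effect and DAMGO maximal-effect wells for full effect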
TRPC4 ctr inh 2: second selectivity test of TRPC6 modulators against mouse TRPC4 | shares compounds with TRPC6 inh | HEK293 TRPC4/mu-opioid, membrane potential dye fluorescence; stimulated with maximal-effect DAMGO | inhibition, % at 10 µM | actives 55% (n = 2,400);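 active means drop in membrane potential signal beyond 5 SD of the control wells in both duplicate plates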;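 further: TRPC4 counter screen for TRPC6 hits run under conditions tuned for TRPC6 not TRPC4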
TRPC6 inh conf: mouse TRPC6 channel inhibitors, confirmation, HEK293 cells, membrane potential dye, duplicate | shares compounds with TRPC6 inh | ACh-evoked depolarization | inhibition, % at 10 µM | actives 43% (n = 3,300);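 active means fluorescence ratio falls more than 5 SD below the full-stimulation control mean, in both duplicate runs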;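 further: integrated fluorescence ratio of peak minus minimum over baseline after agonist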
TRPC6 act conf: mouse TRPC6 channel activators, confirmation, HEK293 cells, membrane potential dye, duplicate; activation, % at 10 µM; actives 11% (n = 2,800); shares compounds with TRPC6 inh; AID 488961, 2010; HEK293-TRPC6 membrane potential dye fluorescence, FDSS;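 active means ratio signal rise beyond 5 SD above unstimulated control wells' mean, seen in both duplicate runs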;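 further: plate controls were buffer EC0 wells for no effect and acetylcholine ECmax response for full effect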
Starred values were filed as active, the others as inactive.

`Cc1ccc(CNC(=O)c2ccc(N3CCC4(CC3)CC(c3ccccc3)=NO4)c(NC(=O)c3ccc(Cl)c([N+](=O)[O-])c3)c2)cc1` gave TRPC6 inh inactive, TRPC4 potent inactive, TRPC4 act inactive, TRPC4 block inactive and TRPC6 act inactive.
Screening CCOC(=O)c1ccc(NC(=O)NCc2ccncc2)cc1 returned TRPC6 inh -5.5*, TRPC4 potent inactive, TRPC4 act inactive, TRPC4 block inactive, TRPC6 act inactive, HEK293 MPD ctr inactive, HEK293 MPD ctr 2 inactive, TRPC4/MOR mod inactive, TRPC4 ctr inh 2 inactive and TRPC6 inh conf inactive.
Screening N=c1sccn1CC(=O)Nc1cccc(Oc2ccccc2)c1 returned TRPC6 inh -5.7*, TRPC4 potent inactive, TRPC4 act inactive, TRPC4 block inactive, TRPC6 act inactive, HEK293 MPD ctr inactive, HEK293 MPD ctr 2 inactive, TRPC4/MOR mod inactive, TRPC4 ctr inh 2 82%*, TRPC6 inh conf 52%* and TRPC6 act conf inactive.
`CCOCCCn1c(=NC(=O)c2cccnc2)c(C(=O)OCC)cc2c(=O)n3ccccc3nc21` gave TRPC6 inh inactive, TRPC4 potent inactive, TRPC4 act inactive, TRPC4 block inactive and TRPC6 act inactive.
Screening Cc1nc(N/N=C/c2ccccc2)nc(N(C)c2ccccc2)c1[N+](=O)[O-] returned TRPC6 inh inactive, TRPC4 potent inactive, TRPC4 act inactive, TRPC4 block inactive and TRPC6 act inactive.
`CCCCCCCn1c(=N)n(CC(O)c2ccco2)c2ccccc21` (stereo not drawn) gave TRPC6 inh -5.4*, TRPC4 potent inactive, TRPC4 act inactive, TRPC4 block inactive, TRPC6 act inactive, HEK293 MPD ctr 235%*, HEK293 MPD ctr 2 inactive, TRPC4/MOR mod 44%*, TRPC4 ctr inh 2 93%* and TRPC6 inh conf 70%*.
For CN1CCN(c2ccccc2NC(=O)c2ccc(N3CCCCC3)c([N+](=O)[O-])c2)CC1 the results were TRPC6 inh -6.2*, TRPC4 potent inactive, TRPC4 act inactive, TRPC4 block inactive, TRPC6 act inactive, HEK293 MPD ctr -121%*, HEK293 MPD ctr 2 inactive, TRPC4/MOR mod -31%*, TRPC4 ctr inh 2 76%*, TRPC6 inh conf 44%* and TRPC6 act conf inactive.

Screening data (PubChem)
